Consider six compounds from ChEMBL document CHEMBL1781961, “Synthesis and in vitro antibacterial activity of 7-(3-alkoxyimino-4-amino-4-methylpiperidin-1-yl) fluoroquinolone derivatives” (Eur J Med Chem, 2011).

The MIC is the least concentration at which growth counts as inhibited. A high value points to weaker potency. In general, CC50 refers to the concentration at which the toxic effect on the cells reaches its halfway point. A high value points to lower toxicity to the cells.

In brackets after ≈: the same amount, converted by molar mass. Where only a bound is given, the exact number is not on record here.

Series [1] deals with Enterococcus faecalis. Briefly: Antibacterial activity against 10^4 CFU Enterococcus faecalis 08-10 after 18 hrs by CLSI agar dilution method. It is filed as functional. The following applies: 08-10, 18 h.
Series [2] concerns Staphylococcus epidermidis. Briefly: Antibacterial activity against 10^4 CFU methicillin-resistant Staphylococcus epidermidis 09-2 after 18 hrs by CLSI agar dilution method. In kind it is functional. To be noted: 09-2, 18 h. A general note: In agar dilution the substance is mixed into plates at graded concentrations.
For series [3], the system named is Pseudomonas aeruginosa. Briefly: Antibacterial activity against 10^4 CFU Pseudomonas aeruginosa ATCC 27853 after 18 hrs by CLSI agar dilution method. It is filed as functional. The following applies: ATCC 27853, 18 h.
The subject of series [4] is Staphylococcus aureus. Briefly: Antibacterial activity against 10^4 CFU Staphylococcus aureus ATCC 25923 after 18 hrs by CLSI agar dilution method. It is filed as functional. To be noted: ATCC 25923, 18 h.
In series [5] the test system is Enterococcus faecalis. In words: Antibacterial activity against 10^4 CFU Enterococcus faecalis 08-12 after 18 hrs by CLSI agar dilution method. It is filed as functional. The following applies: 08-12, 18 h.
For series [6], the system named is Pseudomonas aeruginosa. Briefly: Antibacterial activity against 10^4 CFU Pseudomonas aeruginosa 09-32 after 18 hrs by CLSI agar dilution method. In kind it is functional. The following applies: 09-32, 18 h.
For the next series, the system named is Streptococcus pneumoniae. Briefly: Antibacterial activity against 10^4 CFU Streptococcus pneumoniae 08-4 after 18 hrs by CLSI agar dilution method. To be noted: 08-4, 18 h. In kind it is functional.
Series [7] deals with Staphylococcus aureus. Briefly: Antibacterial activity against 10^4 CFU methicillin-resistant Staphylococcus aureus 08-1 after 18 hrs by CLSI agar dilution method. In kind it is functional. To be noted: 08-1, 18 h.
The test system of series [8] is Klebsiella pneumoniae. In words: Antibacterial activity against 10^4 CFU Klebsiella pneumoniae 09-22 after 18 hrs by CLSI agar dilution method. In kind it is functional. To be noted: 09-22, 18 h.
Series [9] concerns Klebsiella pneumoniae. Briefly: Antibacterial activity against 10^4 CFU Klebsiella pneumoniae 09-23 after 18 hrs by CLSI agar dilution method. In kind it is functional. The following applies: 09-23, 18 h.
Series [10] can be described thus: Cytotoxicity against MDCK cells after 48 hrs by CPE assay. To be noted: dog. It is filed as cell-based, Canis lupus familiaris. The procedure, abridged:
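MDCK cells kept in Minimum Essential Medium with Earle's salt plus 10% fetal bovine serum at 37 °C, 5% CO₂. […] Medium then replaced by assay medium with or without compound. After 48 h exposure, viability read by CPE assay. CC₅₀ calculated by Reed–Muench analysis.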

Series [11] deals with Enterococcus faecium. Briefly: Antibacterial activity against 10^4 CFU Enterococcus faecium 08-2 after 18 hrs by CLSI agar dilution method. The following applies: 08-2, 18 h. It is filed as functional.
The test system of series [12] is Staphylococcus epidermidis. In words: Antibacterial activity against 10^4 CFU methicillin-sensitive Staphylococcus epidermidis 09-6 after 18 hrs by CLSI agar dilution method. In kind it is functional. To be noted: 09-6, 18 h.
Series [13] concerns Enterococcus faecium. In words: Antibacterial activity against 10^4 CFU Enterococcus faecium 06-7 after 18 hrs by CLSI agar dilution method. In kind it is functional. To be noted: 06-7, 18 h.
Series [14] has as its system Escherichia coli. In words: Antibacterial activity against 10^4 CFU Escherichia coli ATCC 25922 after 18 hrs by CLSI agar dilution method. The following applies: ATCC 25922, 18 h. In kind it is functional.
Series [15] concerns Staphylococcus aureus. Briefly: Antibacterial activity against 10^4 CFU methicillin-sensitive Staphylococcus aureus 08-1 after 18 hrs by CLSI agar dilution method. In kind it is functional. To be noted: 08-1, 18 h.
In series [16] the test system is Escherichia coli. Briefly: Antibacterial activity against 10^4 CFU Escherichia coli 08-21 after 18 hrs by CLSI agar dilution method. In kind it is functional. To be noted: 08-21, 18 h.

In the case of `CCn1cc(C(=O)O)c(=O)c2cc(F)c(N3CCC(C)(N)/C(=N/OC)C3)c(F)c21` (configuration not stated), the MIC in the series on Enterococcus faecalis [1] is 32 µg/mL (≈ 78.4 µM); in [2] it was 0.25 µg/mL (≈ 0.612 µM); in the series on Pseudomonas aeruginosa [3] it was 4 µg/mL (≈ 9.79 µM); against Staphylococcus aureus [4], 0.5 µg/mL (≈ 1.22 µM); against Enterococcus faecalis [5], 64 µg/mL (≈ 157 µM); against Pseudomonas aeruginosa [6], 4 µg/mL (≈ 9.79 µM). Moreover, the MIC with Streptococcus pneumoniae is 0.25 µg/mL (≈ 0.612 µM); with Staphylococcus aureus [7] it was 0.25 µg/mL (≈ 0.612 µM); with Klebsiella pneumoniae [8], 32 µg/mL (≈ 78.4 µM); in the series with Klebsiella pneumoniae [9], 64 µg/mL (≈ 157 µM); in the series on Enterococcus faecium [11], greater than 128 µg/mL; in series [12], 0.25 µg/mL (≈ 0.612 µM). For the same compound, the MIC is greater than 128 µg/mL with Enterococcus faecium [13], 128 µg/mL (≈ 313 µM) in the series with Escherichia coli [14], 0.25 µg/mL (≈ 0.612 µM) in the series on Staphylococcus aureus [15] and greater than 128 µg/mL against Escherichia coli [16]. Further, in series [10], half-maximal cytotoxicity (CC50 at 48 h) was put at 433 µM.

`CCO/N=C1\CN(c2c(F)cc3c(=O)c(C(=O)O)cn4c3c2OC[C@@H]4C)CCC1(C)N` (some centres not stated): the MIC in the series with Enterococcus faecalis [1] worked out at 32 µg/mL (≈ 74 µM); in [2], 0.25 µg/mL (≈ 0.578 µM); in the series with Pseudomonas aeruginosa [3], 4 µg/mL (≈ 9.25 µM); against Staphylococcus aureus [4], 0.25 µg/mL (≈ 0.578 µM); against Enterococcus faecalis [5], 64 µg/mL (≈ 148 µM); in the series on Pseudomonas aeruginosa [6], 64 µg/mL (≈ 148 µM). Moreover, the MIC in the series with Streptococcus pneumoniae came out at 2 µg/mL (≈ 4.62 µM); in the series with Staphylococcus aureus [7], 0.25 µg/mL (≈ 0.578 µM); against Klebsiella pneumoniae [8], 64 µg/mL (≈ 148 µM); in the series on Klebsiella pneumoniae [9], 2 µg/mL (≈ 4.62 µM); with Enterococcus faecium [11], 32 µg/mL (≈ 74 µM); in series [12] it was 0.25 µg/mL (≈ 0.578 µM). Also, the MIC against Enterococcus faecium [13] is greater than 128 µg/mL; against Escherichia coli [14] it was 32 µg/mL (≈ 74 µM); against Staphylococcus aureus [15], 0.25 µg/mL (≈ 0.578 µM); in the series with Escherichia coli [16] it was 64 µg/mL (≈ 148 µM). Besides, it took 1160 µM to reach half-maximal cytotoxicity in series [10] (CC50 at 48 h).

For `CO/N=C1\CN(c2nc3c(cc2F)c(=O)c(C(=O)O)cn3C2CC2)CCC1(C)N` (configuration not stated), the MIC with Enterococcus faecalis [1] was 16 µg/mL (≈ 39.7 µM); in series [2], 0.25 µg/mL (≈ 0.62 µM); in the series on Pseudomonas aeruginosa [3], 4 µg/mL (≈ 9.92 µM); against Staphylococcus aureus [4] it was 0.25 µg/mL (≈ 0.62 µM); with Enterococcus faecalis [5], 16 µg/mL (≈ 39.7 µM); against Pseudomonas aeruginosa [6] it was 16 µg/mL (≈ 39.7 µM). Further, the MIC against Streptococcus pneumoniae stood at 4 µg/mL (≈ 9.92 µM); in the series on Staphylococcus aureus [7], 0.25 µg/mL (≈ 0.62 µM); against Klebsiella pneumoniae [8], 16 µg/mL (≈ 39.7 µM); in the series on Klebsiella pneumoniae [9], 2 µg/mL (≈ 4.96 µM); with Enterococcus faecium [11], 64 µg/mL (≈ 159 µM); in series [12] it was 0.25 µg/mL (≈ 0.62 µM). Besides, the MIC stood at 16 µg/mL (≈ 39.7 µM) in the series on Enterococcus faecium [13], 8 µg/mL (≈ 19.8 µM) against Escherichia coli [14], 0.25 µg/mL (≈ 0.62 µM) against Staphylococcus aureus [15] and 16 µg/mL (≈ 39.7 µM) with Escherichia coli [16]. The compound also gave a cytotoxic concentration (CC50) at 48 h in series [10] of 77.4 µM.

For the compound `CO/N=C1\CN(c2c(F)cc3c(=O)c(C(=O)O)cn(CCF)c3c2F)CCC1(C)N` (configuration not stated), the MIC with Enterococcus faecalis [1] turned out to be 128 µg/mL (≈ 300 µM); in series [2], 0.25 µg/mL (≈ 0.586 µM); with Pseudomonas aeruginosa [3] it was 2 µg/mL (≈ 4.69 µM); against Staphylococcus aureus [4], 0.125 µg/mL (≈ 0.293 µM); in the series on Enterococcus faecalis [5], 32 µg/mL (≈ 75 µM); in the series with Pseudomonas aeruginosa [6], 0.5 µg/mL (≈ 1.17 µM). In addition, the MIC in the series with Streptococcus pneumoniae was determined as 2 µg/mL (≈ 4.69 µM); with Staphylococcus aureus [7], 0.25 µg/mL (≈ 0.586 µM); with Klebsiella pneumoniae [8], 16 µg/mL (≈ 37.5 µM); in the series with Klebsiella pneumoniae [9] it was 32 µg/mL (≈ 75 µM); in the series on Enterococcus faecium [11], 32 µg/mL (≈ 75 µM); in series [12] it was 0.25 µg/mL (≈ 0.586 µM). Besides, the MIC worked out at 128 µg/mL (≈ 300 µM) in the series on Enterococcus faecium [13], 32 µg/mL (≈ 75 µM) against Escherichia coli [14], 0.25 µg/mL (≈ 0.586 µM) against Staphylococcus aureus [15] and 32 µg/mL (≈ 75 µM) in the series on Escherichia coli [16]. This compound also showed a CC50 at 48 h in series [10] of 36.6 µM.

Consider `CCO/N=C1\CN(c2nc3c(cc2F)c(=O)c(C(=O)O)cn3C2CC2)CCC1(C)N` (configuration not stated), for which the minimum inhibitory concentration (MIC) was greater than 128 µg/mL against Enterococcus faecalis [1]; 0.25 µg/mL (≈ 0.599 µM) in series [2]; 8 µg/mL (≈ 19.2 µM) against Pseudomonas aeruginosa [3]; 0.125 µg/mL (≈ 0.299 µM) against Staphylococcus aureus [4]; greater than 128 µg/mL in the series on Enterococcus faecalis [5]; 2 µg/mL (≈ 4.79 µM) against Pseudomonas aeruginosa [6]. Besides, the minimal inhibitory concentration (MIC) is 0.25 µg/mL (≈ 0.599 µM) against Streptococcus pneumoniae; 0.25 µg/mL (≈ 0.599 µM) in the series on Staphylococcus aureus [7]; greater than 128 µg/mL against Klebsiella pneumoniae [8]; greater than 128 µg/mL against Klebsiella pneumoniae [9]; greater than 128 µg/mL with Enterococcus faecium [11]; 0.25 µg/mL (≈ 0.599 µM) in series [12]. The MIC in the series on Enterococcus faecium [13] was greater than 128 µg/mL; in the series on Escherichia coli [14], 128 µg/mL (≈ 307 µM); against Staphylococcus aureus [15], 0.25 µg/mL (≈ 0.599 µM); in the series with Escherichia coli [16] it was greater than 128 µg/mL. In [10], this compound yielded a CC50 at 48 h of 300 µM.

Take `CO/N=C1\CN(c2c(F)cc3c(=O)c(C(=O)O)cn(C4CC4)c3c2OC(F)F)CCC1(C)N` (configuration not stated): the MIC with Enterococcus faecalis [1] was 8 µg/mL (≈ 17.1 µM); in series [2], 0.25 µg/mL (≈ 0.534 µM); in the series on Pseudomonas aeruginosa [3] it was 4 µg/mL (≈ 8.54 µM); in the series with Staphylococcus aureus [4], 0.25 µg/mL (≈ 0.534 µM); against Enterococcus faecalis [5] it was greater than 128 µg/mL; in the series with Pseudomonas aeruginosa [6], 2 µg/mL (≈ 4.27 µM). For the same compound, the MIC in the series with Streptococcus pneumoniae is 0.25 µg/mL (≈ 0.534 µM); in the series on Staphylococcus aureus [7] it was 0.25 µg/mL (≈ 0.534 µM); in the series with Klebsiella pneumoniae [8] it was 2 µg/mL (≈ 4.27 µM); against Klebsiella pneumoniae [9], greater than 128 µg/mL; in the series with Enterococcus faecium [11], greater than 128 µg/mL; in series [12] it was 0.25 µg/mL (≈ 0.534 µM). For the same compound, the MIC was greater than 128 µg/mL against Enterococcus faecium [13], 128 µg/mL (≈ 273 µM) with Escherichia coli [14], 0.25 µg/mL (≈ 0.534 µM) with Staphylococcus aureus [15] and greater than 128 µg/mL in the series on Escherichia coli [16]. The same compound came in with a 50% cytotoxic concentration (CC50) at 48 h in series [10] of 1070 µM.
